Sampled rows, rich in hits. Any-hit rate of the full collection: about 3.3%.
rCAG binder – r(CAG) repeat RNA binding; AID 651821; inhibition, % at 3 µM; 1.3% of 370,000 active; TO-PRO-1 dye displacement fluorescence;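 active = inhibition above the plate cutoff, the mean of all test compounds on that plate plus 3 SD, cut at about 35% in these data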;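 also: higher means more dye released from RNA so lower well fluorescence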
ABHD4 inh – ABHD4 (mouse) inhibition, primary FP screen. 0.54% of 370,000 active. inhibition, % at 8.92 µM. purified mABHD4, FP-Rh probe fluorescence polarization. Q8VD66;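 active = inhibition exceeding the mean over every tested compound plus 3 SD, cut at about 30% in these data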
Target sequence (Q8VD66 whole entry, looked up): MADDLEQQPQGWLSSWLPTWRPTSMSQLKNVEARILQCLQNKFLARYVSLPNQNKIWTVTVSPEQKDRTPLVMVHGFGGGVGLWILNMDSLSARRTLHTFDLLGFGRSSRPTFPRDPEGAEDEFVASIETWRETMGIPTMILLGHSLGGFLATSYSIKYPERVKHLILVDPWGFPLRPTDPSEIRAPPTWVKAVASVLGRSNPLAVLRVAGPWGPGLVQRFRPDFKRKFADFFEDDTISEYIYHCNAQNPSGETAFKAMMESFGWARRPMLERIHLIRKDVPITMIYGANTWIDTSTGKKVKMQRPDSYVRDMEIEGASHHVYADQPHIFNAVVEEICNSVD
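Test system: mouse ABHD4 enzyme, wild type. Reagent: FP-Rh fluorescent activity-based probe, added after compound pre-incubation. Timing: pre-incubation 45 min, probe exposure 60 min, at 25 °C. Technique: FP readout, ex 525 nm / em 598 nm. Benchmarks: high control S159A mutant with DMSO, low control median of compound wells.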
HTRA1 inhibitor – blocks human HTRA1 serine peptidase; recombinant HTRA1, FP-rhodamine activity-based probe, fluorescence polarization; Q92743; 0.5% of 340,000 active; inhibition, % at 5.96 µM; in the data active = inhibition above about 36%
PRMT1 FP inh – blocks human protein arginine methyltransferase 1 | recombinant PRMT1, activity-based probe fluorescence polarization | 1.3% of 370,000 active | inhibition, % at 2.79 µM | AID 652257 | Q99873;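 active = inhibition above about 21% made by adding two undisclosed values, limit read from the data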
Target sequence (Q99873 whole entry, looked up): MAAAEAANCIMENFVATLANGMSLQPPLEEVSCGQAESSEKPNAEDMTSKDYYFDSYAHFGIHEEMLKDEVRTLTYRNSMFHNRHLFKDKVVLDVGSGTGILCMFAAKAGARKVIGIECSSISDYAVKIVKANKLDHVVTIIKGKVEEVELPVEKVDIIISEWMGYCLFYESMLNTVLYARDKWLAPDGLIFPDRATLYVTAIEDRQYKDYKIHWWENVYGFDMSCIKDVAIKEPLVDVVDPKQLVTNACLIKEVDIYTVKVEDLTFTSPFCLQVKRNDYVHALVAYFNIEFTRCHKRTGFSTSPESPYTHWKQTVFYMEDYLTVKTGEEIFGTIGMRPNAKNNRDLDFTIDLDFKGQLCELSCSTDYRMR
SIAE inh – human SIAE inhibition, primary screen. SIAE FP-Rh probe binding, fluorescence polarization. Q9HAT2. 0.69% of 370,000 active. AID 1053197. inhibition, % at 9.66 µM;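 active = inhibition above a cutoff: mean of compounds within the control limits plus 3 SD of those, cut at about 17% in these data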
HTRA1 conf – confirmation of human HTRA1 inhibitors; shares compounds with HTRA1 inhibitor; recombinant HTRA1, FP-rhodamine activity-based probe, fluorescence polarization; inhibition, % at 5.96 µM; 66% of 1,600 active; AID 540248;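 active = mean inhibition over three repeats above a set limit taken from the earlier primary screen, cut at about 37% in these data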;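 also: inhibitors block probe binding so polarization drops and inhibition rises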
rCAG bind conf – r(CAG) RNA repeat binding, confirmation; shares compounds with rCAG binder; TO-PRO-1 dye displacement fluorescence; inhibition, % at 3 µM; 70% of 4,300 active; AID 652065;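 active = inhibition above a per-plate cutoff, the mean inhibition of sample wells plus 3 SD, cut at about 35% in these data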;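 also: loss of TO-PRO-1 fluorescence as compound displaces dye from 1x1 AA loop RNA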
dCAG dye counter – disrupts DNA CAG TO-PRO-1 complex, flagging rCAG hits; shares compounds with rCAG binder; d(CAG) DNA oligo TO-PRO-1 dye displacement, fluorescence; inhibition, % at 3 µM; 94% of 4,300 active;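 active = inhibition above its plate's cutoff, the mean test-well inhibition plus 3 SD, cut at about 4.8% in these data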;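 also: hits displace the dye from DNA and so lower well fluorescence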
PRMT1 confirm – confirmation of human PRMT1 inhibitors; shares compounds with PRMT1 FP inh; inhibition, % at 2.79 µM; recombinant His-PRMT1, activity-based probe fluorescence polarization; AID 687036; 42% of 3,300 active;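 active = mean inhibition across replicates above the hit cutoff derived for the earlier primary screen, cut at about 22% in these data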
mABHD4 conf – ABHD4 (mouse) inhibition, FP confirmation; shares compounds with ABHD4 inh; purified mABHD4, FP-Rh probe fluorescence polarization; inhibition, % at 8.92 µM; 55% of 1,800 active; AID 720658;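 active = mean inhibition across replicates above the hit cutoff set in the primary screen, cut at about 30% in these data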
SIAE confirm – human SIAE inhibition, confirmation; shares compounds with SIAE inh; SIAE FP-Rh activity-based probe, fluorescence polarization; inhibition, % at 9.66 µM; 13% of 2,300 active;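 active = mean inhibition of the replicates above the hit cutoff set in the primary screen, cut at about 17% in these data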;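 also: inhibitors lower polarization as more probe stays unbound to SIAE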
Of the large screens only hits and unclear results are named; the others gave an inactive call (follow-up assays come after a bar, where shown).

COc1ccc(Br)cc1CNc1ccc(O)cc1	ABHD4 inh 65, HTRA1 inhibitor 74, SIAE inh 32 | HTRA1 conf inactive | mABHD4 conf 30 | SIAE confirm inactive
Cc1ccc(NC(=O)/C(=C/C=C/c2ccccc2)NC(=O)c2ccccc2)cc1	none
COc1cc(C(C[N+](=O)[O-])c2c(C)cc3ccccn23)ccc1O (stereo unspecified)	ABHD4 inh 30, HTRA1 inhibitor 40, SIAE inh 19 | HTRA1 conf 40 | mABHD4 conf inactive | SIAE confirm inactive
CCOC(=O)c1sc2nc3c(SCC(=O)O)cc(C(=O)c4ccccc4O)cn3c(=O)c2c1C	none
Oc1ccc(N=Nc2ccc3c(c2)OCCO3)c2cccnc12	HTRA1 inhibitor 50, SIAE inh 20 | HTRA1 conf 69 | SIAE confirm inactive
O=C(C1CCCN(S(=O)(=O)c2ccc(F)cc2)C1)N1CCN(Cc2ccccc2)CC1 (stereo unspecified)	none (no result: HTRA1 inhibitor)
CC(COc1ccccc1C#N)CN1CCC(C(O)(c2ccccc2)c2ccccc2)CC1 (stereo unspecified)	none (no result: HTRA1 inhibitor)
CCN1CCCCC(NC(=O)c2ccc(F)c(F)c2)C1=O (stereo unspecified)	none (no result: HTRA1 inhibitor)
O=C(NCCc1ccccc1)OCc1cn(Cc2ccc(F)cc2)nn1	none (no result: HTRA1 inhibitor)
COc1cccc2c1C(=O)c1c(O)c3c(c(O)c1C2=O)CC(O)(C(C)=O)CC3OC1CC(O)C(O)C(C)O1 (stereo unspecified)	ABHD4 inh 79, HTRA1 inhibitor 73, PRMT1 FP inh active, SIAE inh 68 | HTRA1 conf 74 | SIAE confirm 55
COC(=O)C1=C(C)N(Cc2ccc(Cl)cc2)C(=S)NC1c1ccc(Br)cc1 (stereo unspecified)	none (no result: HTRA1 inhibitor)
CCOc1ccc(S(=O)(=O)Nc2ccc(C(=O)NNC(=O)c3ccncc3)cc2)cc1	none
CCNc1ccc2noc3c2c1C(=O)c1ccccc1-3	ABHD4 inh 122, HTRA1 inhibitor 123, PRMT1 FP inh 154, SIAE inh 98 | HTRA1 conf 112 | mABHD4 conf 116 | SIAE confirm 91
Cc1cccc(NC2=C/C(=N/S(=O)(=O)c3cccs3)c3ccccc3C2=O)c1	none
O=C(Nc1cccc2[nH]ncc12)NS(=O)(=O)c1ccccc1	ABHD4 inh 98, HTRA1 inhibitor 44, SIAE inh 48 | HTRA1 conf inactive | mABHD4 conf inactive | SIAE confirm inactive
Cc1ccc(-c2nc3ncccn3c2NC(=O)c2cccc(C)c2)cc1	none (no result: HTRA1 inhibitor)
O=C1C(Nc2ccc(O)cc2)=C/C(=N/S(=O)(=O)c2cccs2)c2ccccc21	ABHD4 inh 73, HTRA1 inhibitor 64, SIAE inh 21 | HTRA1 conf 74 | mABHD4 conf 81 | SIAE confirm inactive
Cc1ccc2sc(NNC(=O)c3cc(=O)c4ccccc4o3)nc2c1C	rCAG binder 75, ABHD4 inh 41, HTRA1 inhibitor 70, SIAE inh 25 | HTRA1 conf 132 | rCAG bind conf 86 | dCAG dye counter 45 | mABHD4 conf 59 | SIAE confirm 33
CCOc1ccc(-n2c(N)c(C(=O)NCc3cccnc3)sc2=S)cc1	none
COc1cccc(C(=O)N[C@@H](Cc2cccnc2)C(=O)N2CCC[C@H]2C(=O)NC2CCCC2)c1	none (no result: HTRA1 inhibitor)
COc1cc(OC)c(C2Nc3cccc4cccc(c34)N2)c(OC)c1	ABHD4 inh 50, HTRA1 inhibitor 52, SIAE inh 21 | HTRA1 conf inactive | mABHD4 conf 36 | SIAE confirm inactive
Oc1ccc(NCc2ccc(OCc3ccccc3)cc2)cc1	ABHD4 inh 53, HTRA1 inhibitor 47, PRMT1 FP inh 34, SIAE inh 29 | HTRA1 conf inactive | PRMT1 confirm inactive | mABHD4 conf inactive | SIAE confirm inactive
CC(=O)Nc1ccc(S(=O)(=O)NC2=C(N3CCN(c4ccc(F)cc4)CC3)C(=O)c3ccccc3C2=O)cc1	HTRA1 inhibitor 55, SIAE inh 25 | HTRA1 conf 71 | SIAE confirm 24
COC(=O)CC#C[C@@H](C)[C@H](NS(=O)(=O)c1ccc(C)cc1)C(C)(C)C	none (no result: HTRA1 inhibitor)
O=C(N/N=C/c1cc2c3c(c1O)CCCN3CCC2)c1ccccc1O	ABHD4 inh 44, HTRA1 inhibitor 51, SIAE inh 43 | HTRA1 conf 58 | mABHD4 conf inactive | SIAE confirm 36
CCCC(=Nc1ccc(N)cc1)C1=C(O)C(C(=O)OC)C(C)(C)CC1=O (stereo unspecified)	ABHD4 inh 79, HTRA1 inhibitor 61, SIAE inh 35 | HTRA1 conf 59 | mABHD4 conf inactive | SIAE confirm inactive
S=C(Nc1ccccc1Cl)Nc1ccc(Cl)cc1Cl	none
CCOC(=O)CC[C@@]1(C(=O)OCC)C[C@@H](CC(=O)N2CCSCC2)C(=O)N2CCCC=C21	none (no result: HTRA1 inhibitor)
O=C1c2ccccc2-c2onc3ccc(N4CCCC4)c1c23	ABHD4 inh 99, HTRA1 inhibitor 91, PRMT1 FP inh 90, SIAE inh 76 | HTRA1 conf inactive | PRMT1 confirm 74 | mABHD4 conf 70 | SIAE confirm 56
COc1cc(CNc2ccc(O)cc2)cc(Br)c1OCc1ccccc1	ABHD4 inh 52, HTRA1 inhibitor 57, SIAE inh 26 | HTRA1 conf inactive | mABHD4 conf inactive | SIAE confirm inactive
CNc1ccc(Br)cc(C(=O)/C=C/c2ccc(OC)cc2OC)c1=O	ABHD4 inh 36, HTRA1 inhibitor 50, SIAE inh 21 | HTRA1 conf inactive | mABHD4 conf 30 | SIAE confirm inactive
CC(C)CSc1n[nH]c(=S)s1	none
COc1ccc(CN2C[C@H](O)COC[C@@H]3O[C@H](CC(=O)NCc4ccncn4)CC[C@H]32)cc1	none (no result: HTRA1 inhibitor)
COc1ccc(S(=O)(=O)N/N=C\c2ccccc2F)cc1	none
O=C(Nc1cccc(C(F)(F)F)c1)/C(=C\c1ccco1)NC(=O)c1cccs1	none
CCC1CCCCN1C(=S)NC(=O)c1cccs1 (stereo unspecified)	none

Source: PubChem BioAssay
